Active and inactive are the calls of the source. No cut-off for these calls is given here.
Experiments:
JNK1/JNK2 (Mus musculus) = JNK1/JNK2 (Mus musculus) (UniProt Q91Y86+Q9WTU6); experiment: Inhibition LPS-induced JNK1/2 phosphorylation at Thr183/[…] in mouse RAW264.7 cells at 40 uM administered 30 mins prior to LPS challenge measured after 30 mins by Western blotting analysis; type: cell-based
In short: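 RAW 264.7 cells pretreated with compound for 30 min, then stimulated with LPS for an additional 30 min. Lysates resolved by 6−15% SDS-PAGE and blotted to PVDF. Primary antibodies were applied overnight at 4 °C and secondary antibodies for 2 h at room temperature. Detection by ECL. Tests in triplicate; blots representative of three separate experiments.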

RAW264.7 [1] = experiment: Antiinflammatory activity in mouse RAW264.7 cells assessed as inhibition LPS-induced IL-1beta protein expression at 20 uM after 4 hrs by Western blotting analysis; type: functional
In short: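 RAW 264.7 cells stimulated with LPS (1 μg/mL) with or without compound for 4 h. Lysates were resolved by 6−15% SDS-PAGE and blotted to PVDF. Blocked in 5% milk/PBST, primary antibody overnight at 4 °C, secondary antibody 2 h, detected by ECL. Triplicate, representative of three experiments.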

RAW264.7 [2] = experiment: Antiinflammatory activity in mouse RAW264.7 cells assessed as inhibition of LPS-induced COX2 protein expression after 16 hrs by Western blotting analysis
RAW264.7 [3] = experiment: Antiinflammatory activity in mouse RAW264.7 cells assessed as inhibition of LPS-induced iNOS protein expression at 40 uM after 16 hrs by Western blotting analysis relative to control; type: functional
In short: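 RAW 264.7 cells given LPS (1 μg/mL) with or without compound for 16 h. Cell lysates were Western blotted for iNOS and COX-2 (6−15% SDS-PAGE, PVDF, ECL detection). Performed in triplicate.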

RAW264.7 [4] = experiment: Inhibition of LPS-induced NFkappaB transcriptional activity in mouse RAW264.7 cells assessed as […] at 10 uM after 30 mins by Western blotting analysis relative to control; type: cell-based
In short: (§1)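 Macrophages were exposed to compound for 30 min before LPS stimulation, with proteins extracted 30 min later. Nuclear extracts were prepared in Tris/KCl/NP-40 lysis buffer, then 420 mM NaCl buffer, and the cytosolic fraction was kept for IκB-α. Western blot on PVDF with ECL detection. Tests in triplicate; representative of three separate experiments.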

[5] = target: Transcription factor p65 (Mus musculus) (UniProt Q04207); experiment: Inhibition of LPS-induced NFkappaB P65 protein nuclear translocation in mouse RAW264.7 cells at 10 uM after 30 mins by Western blotting analysis relative to control; type: cell-based; in short: as §1
Rattus norvegicus = experiment: Antiinflammatory activity in rat paw edema model assessed as inhibition of carrageenan-induced IL-1beta protein expression in paw tissue at 20 mg/kg, po administered 30 mins prior to carrageenan challenge measured after 6 hrs by Western blotting analysis relative to vehicle-treated control; type: functional, organism-based; parameters: dose 20 mg/kg
In short: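 SD rats received compound orally in 0.5% CMC-Na 30 min before subplantar injection of 0.1 mL 1% carrageenan in saline. Paws were removed at 6 h, homogenized, and iNOS, COX-2 and IL-1β were assessed by Western blot. Triplicate, representative of three experiments.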

RAW264.7 [6] = experiment: Inhibition of LPS-induced NF-kappaB transcriptional activity in mouse RAW264.7 cells treated 2 hrs prior to LPS challenge measured after 16 hrs by SEAP reporter gene assay relative to control; type: cell-based
In short: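 NF-κB SEAP reporter assay in RAW 264.7 cells: 2 h compound pretreatment, then LPS for 16 h. Supernatants heated 65 °C for 5 min, then reacted with 2 M diethanolamine, 1 mM MgCl2 and 500 μM MUP for 1 h at 37 °C in the dark. Fluorescence read at ex 360/em 449 nm and normalized to protein. Expressed relative to vehicle control without LPS; triplicates.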

[7] = target: Transcription factor p65 (Mus musculus) (UniProt Q04207); experiment: Inhibition of LPS-induced NF-kappaB p65 binding to DNA in mouse RAW264.7 cells at 10 to 40 uM after 1.5 hrs by spectrophotometry in presence of wild type oligonucleotide; type: cell-based
RAW264.7 [8] = experiment: Antiinflammatory activity in mouse RAW264.7 cells assessed as inhibition of LPS-induced PGE2 production administered 1 hr prior to LPS challenge measured after 20 hrs by EIA relative to control; type: functional, cell-based
In short: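 RAW 264.7 cells plated at 3 × 10^5 cells/mL, pretreated with compound for 1 h, then stimulated with 1 μg/mL LPS for 20 h. PGE2 in the supernatant was measured by immunoassay kit. Mean ± SD of triplicates.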

[9] = target: T1, Nuclear factor NF-kappa-B p105 subunit (Mus musculus) (UniProt P25799); experiment: Inhibition of LPS-induced NF-kappaB p50 binding to DNA in mouse RAW264.7 cells at 10 to 40 uM after 1.5 hrs by spectrophotometry in presence of wild type oligonucleotide; type: cell-based
T1 sequence (whole entry): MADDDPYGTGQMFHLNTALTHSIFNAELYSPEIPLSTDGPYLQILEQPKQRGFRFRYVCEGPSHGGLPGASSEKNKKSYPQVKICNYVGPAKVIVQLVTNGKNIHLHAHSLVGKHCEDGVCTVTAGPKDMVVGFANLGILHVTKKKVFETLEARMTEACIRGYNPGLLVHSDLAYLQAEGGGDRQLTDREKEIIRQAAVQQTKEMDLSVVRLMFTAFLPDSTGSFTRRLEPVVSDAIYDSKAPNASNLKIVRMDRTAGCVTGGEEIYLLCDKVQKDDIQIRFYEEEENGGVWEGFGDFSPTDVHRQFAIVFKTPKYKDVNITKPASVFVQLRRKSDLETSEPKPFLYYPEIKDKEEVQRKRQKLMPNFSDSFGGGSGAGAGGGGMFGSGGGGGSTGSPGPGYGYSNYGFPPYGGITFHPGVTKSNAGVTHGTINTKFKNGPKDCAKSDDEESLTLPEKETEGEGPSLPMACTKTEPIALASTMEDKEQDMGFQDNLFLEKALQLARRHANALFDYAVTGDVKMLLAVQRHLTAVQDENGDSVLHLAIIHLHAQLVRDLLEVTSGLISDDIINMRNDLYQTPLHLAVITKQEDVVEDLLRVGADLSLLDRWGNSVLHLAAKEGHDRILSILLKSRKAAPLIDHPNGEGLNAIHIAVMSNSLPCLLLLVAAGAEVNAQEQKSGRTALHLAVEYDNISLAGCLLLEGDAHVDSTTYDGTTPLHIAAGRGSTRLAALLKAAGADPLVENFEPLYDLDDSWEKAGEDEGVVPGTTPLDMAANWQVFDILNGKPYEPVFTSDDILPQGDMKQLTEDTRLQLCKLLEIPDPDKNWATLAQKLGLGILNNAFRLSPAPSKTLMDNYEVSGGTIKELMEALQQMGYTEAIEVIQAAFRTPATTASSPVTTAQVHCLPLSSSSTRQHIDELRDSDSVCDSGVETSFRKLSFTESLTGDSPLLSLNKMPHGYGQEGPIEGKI

[10] = target: Transcription factor p65 (Mus musculus) (UniProt Q04207); experiment: Inhibition of LPS-induced NF-kappaB p65 binding to DNA in mouse RAW264.7 cells at 10 to 40 uM after 1.5 hrs by spectrophotometry in presence of mutant oligonucleotide; type: cell-based

Chain of Transcription factor p65 (Mus musculus) (Q04207 whole entry): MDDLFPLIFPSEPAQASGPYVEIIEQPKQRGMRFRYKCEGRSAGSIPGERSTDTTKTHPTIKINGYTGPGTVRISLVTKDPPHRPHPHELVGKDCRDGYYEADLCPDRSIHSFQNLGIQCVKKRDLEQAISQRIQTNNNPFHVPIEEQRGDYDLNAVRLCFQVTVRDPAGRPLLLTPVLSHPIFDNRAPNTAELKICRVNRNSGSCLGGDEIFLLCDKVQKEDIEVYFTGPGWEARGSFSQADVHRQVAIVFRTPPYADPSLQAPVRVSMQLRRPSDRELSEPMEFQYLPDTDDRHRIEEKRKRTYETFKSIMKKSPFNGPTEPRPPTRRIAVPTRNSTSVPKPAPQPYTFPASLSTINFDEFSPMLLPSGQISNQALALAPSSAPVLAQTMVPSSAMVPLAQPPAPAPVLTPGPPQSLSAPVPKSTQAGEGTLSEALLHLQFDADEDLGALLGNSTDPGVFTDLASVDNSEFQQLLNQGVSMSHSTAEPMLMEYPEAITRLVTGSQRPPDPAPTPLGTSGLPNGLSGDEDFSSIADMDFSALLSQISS
Chain of JNK1/JNK2 (Mus musculus) (Q91Y86 whole entry, looked up): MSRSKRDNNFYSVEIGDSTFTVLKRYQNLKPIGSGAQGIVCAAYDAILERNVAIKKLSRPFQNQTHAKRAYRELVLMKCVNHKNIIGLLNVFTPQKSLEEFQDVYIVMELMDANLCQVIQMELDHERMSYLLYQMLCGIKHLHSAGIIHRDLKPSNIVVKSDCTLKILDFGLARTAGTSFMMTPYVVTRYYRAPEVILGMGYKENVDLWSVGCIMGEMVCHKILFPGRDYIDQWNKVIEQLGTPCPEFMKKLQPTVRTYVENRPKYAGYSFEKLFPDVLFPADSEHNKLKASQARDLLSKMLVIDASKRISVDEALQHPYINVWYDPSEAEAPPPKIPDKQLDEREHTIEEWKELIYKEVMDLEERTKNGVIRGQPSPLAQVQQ
Chain of JNK1/JNK2 (Mus musculus) (Q9WTU6 whole entry, looked up): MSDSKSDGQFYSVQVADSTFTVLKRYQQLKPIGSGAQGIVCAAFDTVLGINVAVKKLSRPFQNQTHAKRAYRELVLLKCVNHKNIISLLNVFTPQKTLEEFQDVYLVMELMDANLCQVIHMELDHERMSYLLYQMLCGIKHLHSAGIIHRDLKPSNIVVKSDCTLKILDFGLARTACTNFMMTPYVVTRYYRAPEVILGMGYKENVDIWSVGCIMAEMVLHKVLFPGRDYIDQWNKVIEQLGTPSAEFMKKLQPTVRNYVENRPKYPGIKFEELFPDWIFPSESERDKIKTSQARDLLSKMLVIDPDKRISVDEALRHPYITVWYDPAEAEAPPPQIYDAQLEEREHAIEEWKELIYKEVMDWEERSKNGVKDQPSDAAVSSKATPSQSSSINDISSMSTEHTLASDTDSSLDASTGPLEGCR

C=C1C(=O)O[C@@H]2[C@@H]3[C@@]4(C=C[C@@]3(C)[C@]3(C4)C(=O)O[C@@H]4[C@H]5C(C)=CC[C@H]5[C@](C)(O)C[C@H](OC(C)=O)[C@H]43)[C@](C)(O)CC[C@@H]12
fold change (FC) (JNK1/JNK2 (Mus musculus)): 0.24
fold change (FC) (RAW264.7 [1]): 0.67
inhibition (RAW264.7 [2]): Dose-dependent effect
fold change (FC) (RAW264.7 [3]): 0.13
fold change (FC) (RAW264.7 [4]): 1.91
inhibition [5]: Active
inhibition (Rattus norvegicus): Active
inhibition (RAW264.7 [6]): Active
inhibition [7]: inactive
IC50 (RAW264.7 [8]): 14.3 µM
inhibition (RAW264.7 [8]): Dose-dependent effect
inhibition [9]: inactive
inhibition [10]: Active
